Experimental data from different studies.
Each line is one published result; the experiments were not run side by side.
Target: Homeodomain-interacting protein kinase 2 (HIPK2, Homo sapiens, UniProt Q9H2X6)
Read-out: enzyme activity
Action: inhibitor

| SMILES | technique | tested at | remaining activity [%] |
| --- | --- | --- | --- |
| CCCOc1ccc(OC)c(F)c1C(=O)c1ccc(C(=O)N[C@@H]2CNC[C@H]2NC(=O)c2ccc3[nH]ncc3c2)cc1 | – | 10 µM | 94 |
| CC(C)(C)c1nc(-c2cccc(NS(=O)(=O)c3c(F)cccc3F)c2F)c(-c2ccnc(N)n2)s1 | radiometric | 1 µM | 80 |
| Nc1nc(Nc2ccccc2)sc1C(=O)c1c(F)cccc1F | – | 10 µM | 16 |
| Cc1ccc(C(=O)Nc2ccc(CN3CCN(C)CC3)c(C(F)(F)F)c2)cc1C#Cc1cnc2cccnn12 | – | 23.5 nM | 100 |
| O=C(O)c1ccc2c(c1)nc(Nc1ccccc1)c1ncncc12 | radiometric | 1 µM | 2 |
| Cc1cnc(NC2CCOCC2)nc1-n1cnc(C(=O)NC(CN)c2cc(F)cc(Cl)c2)c1 (stereo not shown) | radiometric | 1 µM | 92 |
| Cc1sc(C(=O)NC2COC2)cc1-n1cc(NC(=O)Nc2c(F)cccc2Cl)cn1 | – | 10 µM | 103 |
| O=C(O)c1ccc2c(c1)nc(NCCc1ccccc1)c1ncncc12 | radiometric | 1 µM | 7 |
| FC(F)c1nc2ccccc2n1-c1nc(N2CCOCC2)nc(N2CCOCC2)n1 | – | 10 µM | 63 |
| O=C(O)c1ccc2c(c1)nc(NCCc1cccc(F)c1)c1ncncc12 | radiometric | 1 µM | 6 |
| Nc1nc(NC2CCCCC2)sc1C(=O)c1ccccc1 | – | 10 µM | 64 |
| O=C(O)c1ccc2c(c1)nc(Nc1ccc(Cl)cc1)c1ncncc12 | radiometric | 1 µM | -2 |
| COc1cc(Cl)c(C(=O)N[C@@H](CN[C@H]2CC[C@@H](N)CC2)Cc2ccc(C#N)cc2)cc1-c1ccc(CN[C@H](C)c2ccc(C)cc2)o1 | – | 1 µM | 105 |
